Experimental data reported in ChEMBL document CHEMBL5136962, “Synthesis and immunological evaluation of N-acyl modified Globo H derivatives as anticancer vaccine candidates” (RSC Med Chem, 2021).
Activity calls are given as the source filed them.

Experiments:
Mus musculus [1] = assay: (§1) Induction of antigen-specific immunogenicity in pathogen free Balb/c mouse assessed as increase in IgG1 antibody titer production against modified Globo H antigen at 2 ug, IM administered 4 times at biweekly interval measured 14 days post fourth vaccination in presence of 2 ug glycolipid adjuvant C34 by ELISA; format: functional, organism-based; conditions: dose 2.0 µg, time 14.0 day
Mus musculus [2] = assay: as §1, with “native” for “modified”, “13” for “14”, “third” for “fourth”; format: functional, organism-based; conditions: dose 2.0 µg, time 13.0 day
In short: (§2)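 Six female Balb/c mice per group received CRM197 glycoconjugate (2 μg carbohydrate antigen) with C34 adjuvant (2 μg) intramuscularly, four times at two-week intervals. Pooled group sera were tested for IgG subclasses by ELISA on plates coated with the unmodified Globo H–BSA conjugate (G0-BSA).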

Mus musculus [3] = assay: as §1, with “native” for “modified”; format: functional, organism-based; conditions: dose 2.0 µg, time 14.0 day; in short: as §2
Globohexaosylceramide = assay: Binding affinity to globo H antigen in human MCF7 cells using mouse sera induced by compound immunization and 14 days post fourth vaccination measured after 30 mins by FITC-conjugated antibody based flow cytometry; format: cell-based; conditions: time 14.0 day
In short: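 Immune sera from vaccinated mice were incubated with Globo H-positive MCF-7 human breast cancer cells. Binding of serum antibodies to the cells was measured by flow cytometry.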

MCF7 = assay: Induction of complement-dependent cytotoxicity against human MCF7 cells assessed as increase in cell lysis using mouse sera induced by compound immunization and 14 days post fourth vaccination measured after 1 hr by LDH release assay; format: functional, cell-based; conditions: time 14.0 day
In short: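 Complement-dependent cytotoxicity on MCF-7 cells used pooled sera collected after the 4th vaccination, diluted 1:10. Percent lysis was read by LDH release, with three wells per measurement. Values are mean ± SEM of three independent experiments, compared by one-way ANOVA.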

Measured: Activity

C[C@@H]1O[C@@H](O[C@H]2[C@H](O[C@H]3[C@@H](O)[C@@H](CO)O[C@@H](O[C@H]4[C@@H](O)[C@@H](CO)O[C@H](O[C@@H]5[C@H](O)[C@@H](O)[C@H](O[C@H]6[C@H](O)[C@@H](O)[C@H](OCCCCCN)O[C@@H]6CO)O[C@@H]5CO)[C@@H]4O)[C@@H]3NC(=O)C(F)(F)F)O[C@H](CO)[C@H](O)[C@@H]2O)[C@@H](O)[C@H](O)[C@@H]1O
active: all assays above

C[C@@H]1O[C@@H](O[C@H]2[C@H](O[C@H]3[C@@H](O)[C@@H](CO)O[C@@H](O[C@H]4[C@@H](O)[C@@H](CO)O[C@H](O[C@@H]5[C@H](O)[C@@H](O)[C@H](O[C@H]6[C@H](O)[C@@H](O)[C@H](OCCCCCN)O[C@@H]6CO)O[C@@H]5CO)[C@@H]4O)[C@@H]3NC(=O)C(F)F)O[C@H](CO)[C@H](O)[C@@H]2O)[C@@H](O)[C@H](O)[C@@H]1O
active: all assays above

CC(=O)N[C@H]1[C@H](O[C@H]2[C@@H](O)[C@@H](CO)O[C@H](O[C@@H]3[C@H](O)[C@@H](O)[C@H](O[C@H]4[C@H](O)[C@@H](O)[C@H](OCCCCCN)O[C@@H]4CO)O[C@@H]3CO)[C@@H]2O)O[C@H](CO)[C@H](O)[C@@H]1O[C@@H]1O[C@H](CO)[C@H](O)[C@H](O)[C@H]1O[C@@H]1O[C@@H](C)[C@@H](O)[C@@H](O)[C@@H]1O
not listed: MCF7
active: all other assays above
